Test results from paper PMC2441798 (Nucleic Acids Research, 2008).
Peptide text beside a SMILES is read from it.

How the values were obtained:
[1] = system: PlcRII; assay: plcA'-lacZ β-galactosidase assay in 407; format: cell-based, Bacillus thuringiensis; conditions: 2 µM peptide, 1 h
In short: (§1)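 Reporter strain 407 (plcA′Z ΔplcR–papR), carrying plcR on plasmid pHT304 under its own promoter, grown in LB without antibiotics at 37°C with vigorous shaking to stationary-phase onset T0 (OD600 3 ± 0.3). Cultures split into 12 ml fractions. Cognate synthetic PapR penta- or heptapeptide added at 2 µM final, then 1 h incubation. 2 ml pelleted for β-galactosidase assay. Each assay run at least three times.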

[2] = system: PlcRI'II; assay: plcA'-lacZ β-galactosidase assay, chimeric PlcRI'II; format: cell-based, Bacillus thuringiensis; conditions: 2 µM heptapeptide, 1 h, PlcRI'II chimera
In short: (§2)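 Reporter strain Bacillus 407 (plcA′Z ΔplcR–papR), which carries a plcA promoter–lacZ fusion, was complemented with pHT304-based plasmids carrying modified plcR genes under their own promoter. Cultures were grown in LB without antibiotics at 37°C with vigorous shaking to stationary-phase onset (OD600 3 ± 0.3), then split into 12 ml fractions. Synthetic peptide was added to 2 µM final for 1 h. β-galactosidase was assayed on 2 ml pellets, with at least three repeats.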

[3] = system: PlcRA278K; assay: plcA'-lacZ β-galactosidase assay, PlcRA278K mutant; format: cell-based, Bacillus thuringiensis; conditions: 2 µM heptapeptide, 1 h; similar to PlcRI'II response
In short: as §2

[4] = system: PlcRI'III; assay: plcA'-lacZ β-galactosidase assay, chimeric PlcRI'III; format: cell-based, Bacillus thuringiensis; conditions: 2 µM heptapeptide, 1 h, PlcRI'III chimera
In short: as §2

[5] = target: T1, PlcR (Bacillus thuringiensis, UniProt Q45782); assay: Steady-state fluorescence anisotropy binding titrations
T1 sequence (Q45782 1-285): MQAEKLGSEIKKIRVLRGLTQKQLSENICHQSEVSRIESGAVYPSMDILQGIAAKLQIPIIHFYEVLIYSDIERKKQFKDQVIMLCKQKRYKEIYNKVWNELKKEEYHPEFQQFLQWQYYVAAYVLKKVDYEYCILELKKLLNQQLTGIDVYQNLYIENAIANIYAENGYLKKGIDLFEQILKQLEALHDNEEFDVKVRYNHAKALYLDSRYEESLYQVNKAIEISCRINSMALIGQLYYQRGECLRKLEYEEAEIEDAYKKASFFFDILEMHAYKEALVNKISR

[6] = system: PlcRIV; assay: plcA'-lacZ β-galactosidase assay in 407; format: cell-based, Bacillus thuringiensis; conditions: 2 µM peptide, 1 h
In short: as §1

[7] = system: PlcRIII; assay: plcA'-lacZ β-galactosidase assay in 407; format: cell-based, Bacillus thuringiensis; conditions: 2 µM peptide, 1 h
In short: as §1

SDMPFEF
activation of plcA'lacZ expression (in words) [1]: activated | activation greater than that of wild-type PlcRI by PapRI [2]: about 2 fold | activation less than that of PlcRII by PapRII [2]: 2 fold | activation of PlcRA278K (in words) [3]: activated

MPFEF
activation of plcA'lacZ expression (in words) [1]: activated

NELPFEF
activation of PlcRI'III (in words) [4]: partly restores

CC(C)C[C@H](N)C(=O)N1CCC[C@H]1C(=O)N[C@@H](Cc1ccccc1)C(=O)N[C@@H](CCC(=O)O)C(=O)N[C@@H](Cc1ccccc1)C(=O)O [LPFEF] (H-LPFEF-OH)
Kd [5]: 41 µM

LPFEH
activation of plcA'lacZ expression (in words) [6]: activated

VPFEF
activation of plcA'lacZ expression (in words) [7]: activated

NEVPFEF
activation of plcA'lacZ expression (in words) [7]: activated | activation of PlcRI'III (in words) [4]: not activated

SDLPFEH
activation of plcA'lacZ expression (in words) [6]: activated

CC(C)C[C@H](NC(=O)[C@H](CC(=O)O)NC(=O)[C@H](C)N)C(=O)N1CCC[C@H]1C(=O)N[C@@H](Cc1ccccc1)C(=O)N[C@@H](CCC(=O)O)C(=O)N[C@@H](Cc1ccccc1)C(=O)O [ADLPFEF] (H-ADLPFEF-OH)
Kd [5]: 25 µM
